The source made the active and inactive calls. The rule behind the calls is not given here.
Columns and labels:
Rattus norvegicus [1] = test: Antiinflammatory activity in Wistar rat assessed as inhibition of cotton pellet-induced granuloma formation at 50 mg/kg, po after 5 days relative to control; format: functional; details: for inhibition in vivo at 50 mg/kg: 120 h
How it was run: (§1)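 Preweighed sterile cotton wool pellets were implanted subcutaneously in rats, one on each side of a ventral midline incision. Compounds were suspended in 0.7% methylcellulose and given orally once daily on days 0–5, starting 2–3 h before implantation; controls received vehicle (10 mL/kg). On day 6 the pellets were removed and dried at 80 °C to constant weight. Mean granuloma per rat was compared with controls by Student's t test.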

Rattus norvegicus [2] = test: Antiinflammatory activity in Wistar rat assessed as inhibition of cotton pellet-induced granuloma formation at 3 mg/kg, po after 5 days relative to control; format: functional, organism-based; set-up: dose 3 mg/kg; how it was run: as §1
Rattus norvegicus [3] = test: Antiinflammatory activity in rat assessed as inhibition of carrageenan-induced paw edema at 300 mg/kg, po relative to control; format: functional
How it was run: (§2)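 Carrageenan paw edema in rats, compounds given orally. Edema is expressed as percent inhibition.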

Rattus norvegicus [4] = test: Antiinflammatory activity in Wistar rat assessed as inhibition of cotton pellet-induced granuloma formation at 100 mg/kg, po after 5 days relative to control; format: functional; details: 120 h; how it was run: as §1
Rattus norvegicus [5] = species: Rattus norvegicus; test: animal or person; details: Wistar, po, 120 h, read-out: INH
Rattus norvegicus [6] = species: Rattus norvegicus; test: animal or person; details: po, read-out: INH
Rattus norvegicus [7] = test: Antiinflammatory activity in rat assessed as inhibition of carrageenan-induced paw edema at 100 mg/kg, po relative to control; format: functional; how it was run: as §2
Rattus norvegicus [8] = test: Antiinflammatory activity in Wistar rat assessed as inhibition of cotton pellet-induced granuloma formation at 10 mg/kg, po after 5 days relative to control; format: functional; details: 120 h; how it was run: as §1
Rattus norvegicus [9] = test: Antiinflammatory activity in rat assessed as inhibition of carrageenan-induced paw edema at 15 mg/kg, po relative to control; format: functional; how it was run: as §2

SMILES: CC(=O)CCc1ccc2cc(C)ccc2c1
- inhibition in vivo at 50 mg/kg (Rattus norvegicus [1]): 34%

SMILES: CC(=O)CCc1ccc2cc(OC(C)=O)ccc2c1
- inhibition in vivo at 50 mg/kg (Rattus norvegicus [1]): 2%

SMILES: COc1ccc2cc(CC/C(C)=N\O)ccc2c1
- inhibition in vivo at 50 mg/kg (Rattus norvegicus [1]): 15%

SMILES: CC(=O)CCc1ccc2cc(Cl)ccc2c1
- inhibition in vivo at 50 mg/kg (Rattus norvegicus [1]): 53%

SMILES: CC(=O)Oc1ccccc1C(=O)O [ASPIRIN]
- inhibition (Rattus norvegicus [2]): inactive
- inhibition in vivo at 300 mg/kg (Rattus norvegicus [3]): 31%
- inhibition in vivo at 100 mg/kg (Rattus norvegicus [4]): 5%

SMILES: CCC(CC(C)=O)c1ccc2cc(OC)ccc2c1 (stereo not drawn)
- inhibition in vivo at 50 mg/kg (Rattus norvegicus [1]): 20%

SMILES: Cc1ccc2cc(CCC(C)O)ccc2c1 (stereo not drawn)
- inhibition in vivo at 50 mg/kg (Rattus norvegicus [1]): 35%

SMILES: COc1ccc2cc(CCC(C)(C)O)ccc2c1
- inhibition in vivo at 50 mg/kg (Rattus norvegicus [1]): 3%

SMILES: COc1ccc2cc(CC(C)C(C)=O)ccc2c1 (stereo not drawn)
- inhibition in vivo at 50 mg/kg (Rattus norvegicus [1]): 7%

SMILES: COc1ccc(CCC(C)=O)c2ccccc12
- inhibition in vivo at 50 mg/kg (Rattus norvegicus [1]): 0%

SMILES: COc1ccc2cc(CCC(C)OC(=O)CC(C)(C)CC(=O)O)ccc2c1 (stereo not drawn)
- inhibition in vivo at 50 mg/kg (Rattus norvegicus [1]): 26%

SMILES: COc1ccc2cc([C@H](C)C(=O)O)ccc2c1 [NAPROXEN]
- inhibition in vivo at 30 mg/kg (Rattus norvegicus [5]): 46%
- inhibition (Rattus norvegicus [2]): inactive
- inhibition in vivo at 6 mg/kg (Rattus norvegicus [6]): 30%

SMILES: CCOc1ccc2cc(CCC(C)=O)ccc2c1
- inhibition in vivo at 50 mg/kg (Rattus norvegicus [1]): 12%

SMILES: COc1ccc2cc(C(C)CC(C)=O)ccc2c1 (stereo not drawn)
- inhibition in vivo at 50 mg/kg (Rattus norvegicus [1]): 24%
- inhibition in vivo at 100 mg/kg (Rattus norvegicus [7]): 36%

SMILES: CC(=O)CC(C)c1ccc2cc(C)ccc2c1 (stereo not drawn)
- inhibition in vivo at 50 mg/kg (Rattus norvegicus [1]): 11%

SMILES: CCC(=O)CCc1ccc2cc(OC)ccc2c1
- inhibition in vivo at 50 mg/kg (Rattus norvegicus [1]): 7%

SMILES: CC(=O)/C=C/c1ccc2cc(C)ccc2c1
- inhibition in vivo at 50 mg/kg (Rattus norvegicus [1]): 29%

SMILES: COc1ccc2cc(CCC(C)OC(=O)c3cc(OC)c(OC)c(OC)c3)ccc2c1 (stereo not drawn)
- inhibition in vivo at 50 mg/kg (Rattus norvegicus [1]): 41%

SMILES: COc1ccc2cc(CCC3(C)OCCO3)ccc2c1
- inhibition in vivo at 50 mg/kg (Rattus norvegicus [1]): 22%

SMILES: COc1ccc2cc(CCC(C)OC(C)=O)ccc2c1 (stereo not drawn)
- inhibition in vivo at 50 mg/kg (Rattus norvegicus [1]): 38%

SMILES: CC(=O)CCc1ccc2cc(O)ccc2c1
- inhibition in vivo at 50 mg/kg (Rattus norvegicus [1]): 5%

SMILES: COc1ccc2cc(CC(=O)O)ccc2c1
- inhibition (Rattus norvegicus [1]): Active

SMILES: COc1ccc2ccccc2c1CCC(C)=O
- inhibition in vivo at 50 mg/kg (Rattus norvegicus [1]): 10%

SMILES: CNC(=O)Oc1ccc2cc(CCC(C)=O)ccc2c1
- inhibition in vivo at 50 mg/kg (Rattus norvegicus [1]): 21%
- inhibition (Rattus norvegicus [2]): inactive

SMILES: COc1ccc2cc(/C=C/C(C)=O)ccc2c1
- inhibition in vivo at 50 mg/kg (Rattus norvegicus [1]): 18%
- inhibition in vivo at 100 mg/kg (Rattus norvegicus [7]): 50%

SMILES: CC(=O)CCc1ccc2ccccc2c1
- inhibition in vivo at 50 mg/kg (Rattus norvegicus [1]): 20%

SMILES: C[C@]12CCC(=O)C=C1CC[C@@H]1[C@@H]2[C@@H](O)C[C@@]2(C)[C@H]1CC[C@]2(O)C(=O)CO [HYDROCORTISONE]
- inhibition in vivo at 10 mg/kg (Rattus norvegicus [8]): 30%
- inhibition (Rattus norvegicus [2]): inactive

SMILES: COc1ccc2cc(CCC(C)=O)ccc2c1 [NABUMETONE]
- inhibition in vivo at 15 mg/kg (Rattus norvegicus [9]): 37%
- inhibition in vivo at 50 mg/kg (Rattus norvegicus [1]): 39%

SMILES: COc1ccc2cc(CCC(C)O)ccc2c1 (stereo not drawn)
- inhibition in vivo at 50 mg/kg (Rattus norvegicus [1]): 32%

— ChEMBL document CHEMBL3272122, “4-(6-Methoxy-2-naphthyl)butan-2-one and related analogues, a novel structural class of antiinflammatory compounds” (1978)
